ChEMBL document CHEMBL3632476, “Novel spirobicyclic artemisinin analogues (artemalogues): Synthesis and antitumor activities” (Eur J Med Chem, 2015)

Columns and labels:
A549 [1] = test: Cytotoxicity against human A549 cells assessed as inhibition of cell proliferation after 72 hrs by SRB assay; format: functional, cell-based; conditions: A549, 72 h
Method in brief: (§1)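 SRB assay. Cells were seeded, cultured overnight, then exposed to a gradient of agent concentrations for 72 h. Absorbance was read at 560 nm.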

[2] = Cytotoxicity against human KB cells assessed as inhibition of cell proliferation after 72 hrs by SRB assay; format: functional, cell-based; method in brief: as §1
[3] = Cytotoxicity against human KB/VCR cells assessed as inhibition of cell proliferation after 72 hrs by SRB assay; format: functional, cell-based; method in brief: as §1
[4] = Potency index, ratio of IC50 for artemisinin to IC50 for test compound against human KB/VCR cells; format: functional
A549 [5] = test: Potency index, ratio of IC50 for artemisinin to IC50 for test compound against human A549 cells; format: functional
KB [6] = test: Potency index, ratio of IC50 for artemisinin to IC50 for test compound against human KB cells; format: functional
L1210 = test: Cytotoxicity against mouse L1210 cells by MTT assay; format: functional, cell-based
A549 [7] = test: Selectivity index, ratio of IC50 for human A549 cells to IC50 for human KB cells; format: functional
KB [8] = test: Selectivity index, ratio of IC50 for human KB/VCR cells to IC50 for human KB cells; format: functional
HepG2 = test: Cytotoxicity against human HepG2 cells by MTT assay; format: functional, cell-based

Structure (SMILES): CCO[C@@H]1O[C@@H]2O[C@@]3(C)CC[C@H]4[C@H](C)CC[C@@H]([C@]15C[C@@H]1c6ccc(OC)cc6CCN1O5)[C@@]24OO3
- IC50 (A549 [1]): > 20 µM
- IC50 [2]: > 20 µM
- IC50 [3]: > 20 µM

Structure (SMILES): CO[C@H]1O[C@@H]2O[C@@]3(C)CC[C@H]4[C@H](C)CC[C@@H]([C@]15CC(c1c(Cl)cccc1Cl)=NO5)[C@@]24OO3
- IC50 (A549 [1]): 14.4 µM
- IC50 [2]: 5.29 µM
- IC50 [3]: 5.06 µM

Structure (SMILES): CO[C@@H]1O[C@@H]2O[C@@]3(C)CC[C@H]4[C@H](C)CC[C@@H]([C@]15CC(c1c(Cl)cccc1Cl)=NO5)[C@@]24OO3
- IC50 (A549 [1]): > 20 µM
- IC50 [2]: > 20 µM
- IC50 [3]: > 20 µM

Structure (SMILES): COc1ccc2c(c1)CCN1O[C@@]3(C[C@H]21)[C@H](OC)O[C@@H]1O[C@@]2(C)CC[C@H]4[C@H](C)CC[C@@H]3[C@@]14OO2
- IC50 (A549 [1]): > 20 µM
- IC50 [2]: > 20 µM
- IC50 [3]: > 20 µM

Structure (SMILES): C[C@@H]1CC[C@@H]2[C@]34OO[C@](C)(CC[C@@H]13)O[C@H]4OC(=O)[C@@]21C[C@@H]2CCCN2O1
- IC50 (A549 [1]): 10.5 µM
- IC50 [2]: 2.34 µM
- IC50 [3]: 3.35 µM

Structure (SMILES): CO[C@@H]1O[C@@H]2O[C@@]3(C)CC[C@H]4[C@H](C)CC[C@@H]([C@]15CC(c1ccc(Cl)cc1)=NO5)[C@@]24OO3
- IC50 [2]: > 20 µM
- IC50 [3]: > 20 µM

Structure (SMILES): COc1ccc(C2=NO[C@@]3(C2)C(=O)O[C@@H]2O[C@@]4(C)CC[C@H]5[C@H](C)CC[C@@H]3[C@@]25OO4)cc1
- IC50 (A549 [1]): > 20 µM
- IC50 [2]: > 20 µM
- IC50 [3]: > 20 µM

Structure (SMILES): COc1ccc2c(c1)CCN1O[C@@]3(C[C@H]21)C(=O)O[C@@H]1O[C@@]2(C)CC[C@H]4[C@H](C)CC[C@@H]3[C@@]14O2
- IC50 [2]: 15.4 µM
- IC50 [3]: 13.4 µM

Structure (SMILES): CCO[C@H]1O[C@@H]2O[C@@]3(C)CC[C@H]4[C@H](C)CC[C@@H]([C@]15C[C@@H]1c6ccc(OC)cc6CCN1O5)[C@@]24OO3
- IC50 (A549 [1]): > 20 µM
- IC50 [2]: > 20 µM
- IC50 [3]: > 20 µM

Structure (SMILES): COc1cc(C2=NO[C@@]3(C2)C(=O)O[C@@H]2O[C@@]4(C)CC[C@H]5[C@H](C)CC[C@@H]3[C@@]25OO4)cc(OC)c1OC
- IC50 (A549 [1]): > 20 µM
- IC50 [2]: > 20 µM
- IC50 [3]: > 20 µM

Structure (SMILES): C[C@@H]1CC[C@@H]2[C@]34OO[C@](C)(CC[C@@H]13)O[C@H]4OC(=O)[C@@]21CC(c2ccccc2)=NO1
- IC50 (A549 [1]): > 20 µM
- IC50 [2]: > 20 µM
- IC50 [3]: > 20 µM

Structure (SMILES): COc1ccc2c(c1)CCN1O[C@@]3(C[C@H]21)[C@@H](OCCN1CCOCC1)O[C@@H]1O[C@@]2(C)CC[C@H]4[C@H](C)CC[C@@H]3[C@@]14OO2
- IC50 (A549 [1]): > 20 µM
- IC50 [2]: > 20 µM
- IC50 [3]: > 20 µM

Structure (SMILES): COC(=O)c1ccc(C2=NO[C@@]3(C2)C(=O)O[C@@H]2O[C@@]4(C)CC[C@H]5[C@H](C)CC[C@@H]3[C@@]25OO4)cc1
- IC50 [2]: > 20 µM
- IC50 [3]: > 20 µM

Structure (SMILES): COc1cc2c(cc1OC)[C@H]1C[C@]3(ON1CC2)C(=O)O[C@@H]1O[C@@]2(C)CC[C@H]4[C@H](C)CC[C@@H]3[C@@]14OO2
- IC50 (A549 [1]): 4.69 µM
- IC50 [2]: 2.53 µM
- IC50 [3]: 2.35 µM

Structure (SMILES): COc1ccc2c(c1)CCN1O[C@@]3(C[C@H]21)C(=O)O[C@@H]1O[C@@]2(C)CC[C@H]4[C@H](C)CC[C@@H]3[C@@]14OO2
- IC50 (A549 [1]): 5.01 µM
- Ratio IC50 [4]: 4
- Ratio IC50 (A549 [5]): 4
- IC50 [2]: 1.47 µM
- Ratio IC50 (KB [6]): 4
- IC50 [3]: 3.16 µM

Structure (SMILES): COc1ccc2c(c1)CCN1O[C@@]3(C[C@H]21)[C@@H](F)O[C@@H]1O[C@@]2(C)CC[C@H]4[C@H](C)CC[C@@H]3[C@@]14OO2
- IC50 [2]: > 20 µM
- IC50 [3]: > 20 µM

Structure (SMILES): C[C@@H]1CC[C@@H]2[C@]34OO[C@](C)(CC[C@@H]13)O[C@H]4OC(=O)[C@@]21C[C@@H]2COCCN2O1
- IC50 [2]: > 20 µM
- IC50 [3]: > 20 µM

Structure (SMILES): COc1ccc2c(c1)CCN1O[C@@]3(C[C@H]21)[C@H](F)O[C@@H]1O[C@@]2(C)CC[C@H]4[C@H](C)CC[C@@H]3[C@@]14OO2
- IC50 [2]: > 20 µM
- IC50 [3]: > 20 µM

Structure (SMILES): C[C@H]1[C@@H](O[C@H](C#N)c2ccc(Br)cc2)O[C@@H]2O[C@@]3(C)CC[C@H]4[C@H](C)CC[C@@H]1[C@@]24OO3
- IC50 (L1210): 0.01 µM

Structure (SMILES): C[C@@H]1CC[C@@H]2[C@]34OO[C@](C)(CC[C@@H]13)O[C@H]4OC(=O)[C@@]21C[C@@H]2c3ccccc3CCN2O1
- IC50 (A549 [1]): 9.93 µM
- Ratio IC50 (A549 [7]): 3
- Ratio IC50 (KB [8]): 3
- IC50 [2]: 2.91 µM
- IC50 [3]: 14 µM

Structure (SMILES): C[C@@H]1CC[C@@H]2[C@]34OO[C@](C)(CC[C@@H]13)O[C@H]4OC(=O)[C@@]21CC(c2c(Cl)cccc2Cl)=NO1
- IC50 (A549 [1]): > 20 µM
- IC50 [2]: > 20 µM
- IC50 [3]: > 20 µM

Structure (SMILES): CO[C@H]1O[C@@H]2O[C@@]3(C)CC[C@H]4[C@H](C)CC[C@@H]([C@]15CC(c1ccc(Cl)cc1)=NO5)[C@@]24OO3
- IC50 [2]: > 20 µM
- IC50 [3]: > 20 µM

Structure (SMILES): COc1ccc2c(c1)CCN1O[C@@]3(C[C@H]21)[C@@H](OC)O[C@@H]1O[C@@]2(C)CC[C@H]4[C@H](C)CC[C@@H]3[C@@]14OO2
- IC50 (A549 [1]): > 20 µM
- IC50 [2]: > 20 µM
- IC50 [3]: > 20 µM

Structure (SMILES): COc1ccc(C2=NO[C@@]3(C2)C(=O)O[C@@H]2O[C@@]4(C)CC[C@H]5[C@H](C)CC[C@@H]3[C@@]25OO4)cc1OC
- IC50 (A549 [1]): > 20 µM
- IC50 [2]: > 20 µM
- IC50 [3]: > 20 µM

Structure (SMILES): CCCCCCCCCCCCCCNC(=O)C[C@H]1O[C@@H]2O[C@@]3(C)CC[C@H]4[C@H](C)CC[C@@H]([C@H]1C)[C@@]24OO3
- IC50 (HepG2): 0.46 µM

Structure (SMILES): C[C@@H]1CC[C@@H]2[C@]34OO[C@](C)(CC[C@@H]13)O[C@H]4OC(=O)[C@@]21C[C@H]2c3ccccc3CCN2O1
- IC50 [2]: > 20 µM
- IC50 [3]: > 20 µM

Structure (SMILES): COc1ccc2c(c1)CCN1O[C@@]3(C[C@@H]21)C(=O)O[C@@H]1O[C@@]2(C)CC[C@H]4[C@H](C)CC[C@@H]3[C@@]14O2
- IC50 [2]: > 20 µM
- IC50 [3]: > 20 µM

Structure (SMILES): COc1ccc2c(c1)CCN1O[C@@]3(C[C@H]21)[C@@H](OCCN1CCN(C)CC1)O[C@@H]1O[C@@]2(C)CC[C@H]4[C@H](C)CC[C@@H]3[C@@]14OO2
- IC50 (A549 [1]): > 20 µM
- IC50 [2]: 17.9 µM
- IC50 [3]: 16.9 µM

Structure (SMILES): COc1ccc2c(c1)CCN1O[C@@]3(C[C@@H]21)C(=O)O[C@@H]1O[C@@]2(C)CC[C@H]4[C@H](C)CC[C@@H]3[C@@]14OO2
- IC50 [2]: > 20 µM
- IC50 [3]: > 20 µM

Structure (SMILES): C[C@@H]1CC[C@@H]2[C@]34OO[C@](C)(CC[C@@H]13)O[C@H]4OC(=O)[C@@]21CC(c2ccc(Cl)cc2)=NO1
- IC50 (A549 [1]): > 20 µM
- IC50 [2]: 13.9 µM
- IC50 [3]: 14 µM

Structure (SMILES): COc1cc2c(cc1OC)[C@@H]1C[C@]3(ON1CC2)C(=O)O[C@@H]1O[C@@]2(C)CC[C@H]4[C@H](C)CC[C@@H]3[C@@]14OO2
- IC50 (A549 [1]): > 20 µM
- IC50 [2]: > 20 µM
- IC50 [3]: > 20 µM

Structure (SMILES): CC[C@]1(O)C[C@H]2CN(CCc3c([nH]c4ccccc34)[C@@](C(=O)OC)(c3cc4c(cc3OC)N(C=O)[C@H]3[C@@](O)(C(=O)OC)[C@H](OC(C)=O)[C@]5(CC)C=CCN6CC[C@]43[C@@H]65)C2)C1 [VINCRISTINE]
- IC50 (A549 [1]): 0.0368 µM
- IC50 [2]: 0.00087 µM
- IC50 [3]: 0.387 µM

Structure (SMILES): C[C@@H]1CC[C@H]2[C@@H](C)C(=O)O[C@@H]3O[C@@]4(C)CC[C@@H]1[C@]32OO4 [ARTEMISININ]
- IC50 (A549 [1]): > 20 µM
- IC50 [2]: > 20 µM
- IC50 [3]: > 20 µM
